# Laboratory results reported in BindingDB's records for doi:10.1021/jm9900321 (Dupont Pharmaceuticals, 2000).
# What was measured:
# [1] = Inhibition of platelet aggregation in human platelet rich plasma (PRP)
# [2] = target: T1, Integrin alpha-IIb/beta-3 (Homo sapiens, UniProt P08514+P05106); test: Inhibition of platelet aggregation in human gel-purified platelets containing fibrinogen (GPP+Fg).
# Outline: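 Platelets are gel-filtered from human PRP on sepharose (2×10⁸ platelets/mL). They are assayed with 1 mM CaCl₂ and 1 mg/mL fibrinogen across a range of test-agent concentrations, and IC₅₀ is calculated from the inhibition curve.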
# [3] = target: T1, Integrin alpha-IIb/beta-3; test: Inhibition of platelet aggregation in human platelet rich plasma (PRP)
# Outline: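 Human PRP is obtained by centrifuging blood at 150g for 10 min; platelet-poor plasma serves as the 100% transmittance blank. PRP at 2×10⁸ platelets/mL is preincubated with test agent at several concentrations for 8 min. It is then stimulated with ADP (10 μM final), and aggregation is followed as light transmittance over time to derive IC₅₀.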
# T1 sequence (P05106 27-788 limits assumed): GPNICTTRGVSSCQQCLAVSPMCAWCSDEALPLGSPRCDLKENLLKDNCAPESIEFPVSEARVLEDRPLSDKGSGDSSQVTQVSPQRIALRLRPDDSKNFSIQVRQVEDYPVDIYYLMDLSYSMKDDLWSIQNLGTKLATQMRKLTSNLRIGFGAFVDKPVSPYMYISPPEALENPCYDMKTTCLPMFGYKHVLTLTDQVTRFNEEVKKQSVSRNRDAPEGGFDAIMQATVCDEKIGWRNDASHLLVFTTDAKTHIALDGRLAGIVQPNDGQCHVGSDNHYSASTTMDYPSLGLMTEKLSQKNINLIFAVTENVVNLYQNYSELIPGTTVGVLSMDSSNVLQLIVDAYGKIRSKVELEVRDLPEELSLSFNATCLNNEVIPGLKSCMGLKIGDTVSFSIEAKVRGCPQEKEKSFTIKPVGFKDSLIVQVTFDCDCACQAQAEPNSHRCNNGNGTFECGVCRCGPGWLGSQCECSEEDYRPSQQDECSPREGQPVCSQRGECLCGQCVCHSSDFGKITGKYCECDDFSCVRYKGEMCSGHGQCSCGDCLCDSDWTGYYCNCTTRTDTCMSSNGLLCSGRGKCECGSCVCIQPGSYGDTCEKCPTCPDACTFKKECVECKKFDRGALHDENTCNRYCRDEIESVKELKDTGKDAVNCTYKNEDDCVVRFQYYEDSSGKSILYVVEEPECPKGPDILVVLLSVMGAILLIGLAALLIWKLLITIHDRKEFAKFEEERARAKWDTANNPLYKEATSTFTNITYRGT
# T1 sequence (P08514 32-887 limits assumed): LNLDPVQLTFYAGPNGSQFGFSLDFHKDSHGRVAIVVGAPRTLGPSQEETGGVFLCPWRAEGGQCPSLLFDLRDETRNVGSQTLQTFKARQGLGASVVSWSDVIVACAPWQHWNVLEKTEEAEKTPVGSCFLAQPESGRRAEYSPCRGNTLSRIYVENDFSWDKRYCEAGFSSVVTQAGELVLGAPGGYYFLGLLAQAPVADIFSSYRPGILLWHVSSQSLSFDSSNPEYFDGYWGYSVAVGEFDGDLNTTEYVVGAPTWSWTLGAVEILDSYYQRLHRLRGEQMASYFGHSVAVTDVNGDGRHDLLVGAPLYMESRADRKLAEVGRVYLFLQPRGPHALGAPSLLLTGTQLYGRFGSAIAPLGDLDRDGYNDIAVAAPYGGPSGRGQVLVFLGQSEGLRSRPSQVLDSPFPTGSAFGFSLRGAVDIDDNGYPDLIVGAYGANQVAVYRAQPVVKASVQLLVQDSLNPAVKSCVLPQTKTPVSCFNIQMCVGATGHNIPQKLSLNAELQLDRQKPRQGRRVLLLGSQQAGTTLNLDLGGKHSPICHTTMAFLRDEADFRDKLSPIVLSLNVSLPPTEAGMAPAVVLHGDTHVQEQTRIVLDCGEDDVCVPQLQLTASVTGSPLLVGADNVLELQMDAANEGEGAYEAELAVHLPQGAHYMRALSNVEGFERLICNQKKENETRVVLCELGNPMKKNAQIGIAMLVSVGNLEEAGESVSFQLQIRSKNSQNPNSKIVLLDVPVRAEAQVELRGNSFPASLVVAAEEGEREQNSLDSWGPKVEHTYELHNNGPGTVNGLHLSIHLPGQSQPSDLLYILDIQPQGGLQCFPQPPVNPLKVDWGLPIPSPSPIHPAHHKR
# T1 sequence (P08514 891-1039 limits assumed): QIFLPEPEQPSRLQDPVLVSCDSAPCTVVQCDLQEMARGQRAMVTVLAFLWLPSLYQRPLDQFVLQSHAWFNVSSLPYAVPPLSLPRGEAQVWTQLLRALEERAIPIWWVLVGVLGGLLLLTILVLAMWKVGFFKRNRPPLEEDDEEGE
SMILES,IC50 [1] [µM],IC50 [2] [µM],IC50 [3] [µM]
N=C(N)c1ccc(C2=NO[C@@H](CC(=O)NCCC(=O)O)C2)cc1,0.24,0.14,–
Cc1cc(C)c(S(=O)(=O)N[C@H](CNC(=O)C2=NOC(CCCCNc3ncc[nH]3)C2)C(=O)O)c(C)c1 (stereo partly specified),68,28,–
"O=C(NC[C@H](NS(=O)(=O)c1c(Cl)cccc1Cl)C(=O)O)C1=NOC(CCCCNc2ncc[nH]2)C1 (stereo partly specified) [2-(2,6-Dichloro-benzenesulfonylamino)-3-({5-[4-(1H-imidazol-2-ylamino)-butyl]-4,5-dihydro-isoxazole-3-carbonyl}-amino)-propionic acid]",0.35,0.19,–
"Cc1cccc(Cl)c1S(=O)(=O)N[C@@H](CNC(=O)C1=NOC(CCCCNc2ncc[nH]2)C1)C(=O)O (stereo partly specified) [2-(2-Chloro-6-methyl-benzenesulfonylamino)-3-({5-[4-(1H-imidazol-2-ylamino)-butyl]-4,5-dihydro-isoxazole-3-carbonyl}-amino)-propionic acid]",0.39,–,–
"O=C(NC[C@H](NS(=O)(=O)c1c(Cl)cc(-c2ccccc2)cc1Cl)C(=O)O)C1=NOC(CCCCNc2ncc[nH]2)C1 (stereo partly specified) [2-(3,5-Dichloro-biphenyl-4-sulfonylamino)-3-({5-[4-(1H-imidazol-2-ylamino)-butyl]-4,5-dihydro-isoxazole-3-carbonyl}-amino)-propionic acid]",1.6,–,–
"Cc1cc(-c2ccccc2)cc(C)c1S(=O)(=O)N[C@@H](CNC(=O)C1=NOC(CCCCNc2ncc[nH]2)C1)C(=O)O (stereo partly specified) [2-(3,5-Dimethyl-biphenyl-4-sulfonylamino)-3-({5-[4-(1H-imidazol-2-ylamino)-butyl]-4,5-dihydro-isoxazole-3-carbonyl}-amino)-propionic acid]",3.1,0.69,–
"Cc1cc(-c2ccccc2)cc(C)c1S(=O)(=O)N[C@@H](CNC(=O)C1=NOC(CCCCNc2ccccn2)C1)C(=O)O (stereo partly specified) [2-(3,5-Dimethyl-biphenyl-4-sulfonylamino)-3-({5-[4-(pyridin-2-ylamino)-butyl]-4,5-dihydro-isoxazole-3-carbonyl}-amino)-propionic acid]",> 100,–,–
"Cc1noc(C)c1S(=O)(=O)N[C@@H](CNC(=O)C1=NOC(CCCCNc2ncc[nH]2)C1)C(=O)O (stereo partly specified) [2-(3,5-Dimethyl-isoxazole-4-sulfonylamino)-3-({5-[4-(1H-imidazol-2-ylamino)-butyl]-4,5-dihydro-isoxazole-3-carbonyl}-amino)-propionic acid]",1.5,–,–
"CC(C)c1ccc(S(=O)(=O)N[C@@H](CNC(=O)C2=NOC(CCCCNc3ccccn3)C2)C(=O)O)cc1 (stereo partly specified) [2-(4-Isopropyl-benzenesulfonylamino)-3-({5-[4-(pyridin-2-ylamino)-butyl]-4,5-dihydro-isoxazole-3-carbonyl}-amino)-propionic acid]",> 100,–,–
"O=C(NC[C@H](NS(=O)(=O)c1ccc(-c2ccccc2)cc1)C(=O)O)C1=NOC(CCCCNc2ncc[nH]2)C1 (stereo partly specified) [2-(Biphenyl-4-sulfonylamino)-3-({5-[4-(1H-imidazol-2-ylamino)-butyl]-4,5-dihydro-isoxazole-3-carbonyl}-amino)-propionic acid]",43,5,–
"O=C(NC[C@H](NS(=O)(=O)c1cccc2ccccc12)C(=O)O)C1=NOC(CCCCNc2ccccn2)C1 (stereo partly specified) [2-(Naphthalene-1-sulfonylamino)-3-({5-[4-(pyridin-2-ylamino)-butyl]-4,5-dihydro-isoxazole-3-carbonyl}-amino)-propionic acid]",> 100,–,–
"N[C@@H](CNC(=O)C1=NOC(CCCCNc2ncc[nH]2)C1)C(=O)O (stereo partly specified) [2-Amino-3-({5-[4-(1H-imidazol-2-ylamino)-butyl]-4,5-dihydro-isoxazole-3-carbonyl}-amino)-propionic acid]",84,47,–
"O=C(NC[C@H](NS(=O)(=O)c1ccccc1)C(=O)O)C1=NOC(CCCCNc2ccccn2)C1 (stereo partly specified) [2-Benzenesulfonylamino-3-({5-[4-(pyridin-2-ylamino)-butyl]-4,5-dihydro-isoxazole-3-carbonyl}-amino)-propionic acid]",30,18,–
"O=C(N[C@@H](CNC(=O)C1=NOC(CCCCNc2ccccn2)C1)C(=O)O)OCc1ccccc1 (stereo partly specified) [2-Benzyloxycarbonylamino-3-({5-[4-(pyridin-2-ylamino)-butyl]-4,5-dihydro-isoxazole-3-carbonyl}-amino)-propionic acid]",–,85,> 100
"Cc1cc(C)c(S(=O)(=O)N[C@@H](CNC(=O)C2=NOC(CCCCNS(N)(=O)=O)C2)C(=O)O)c(C)c1 (stereo partly specified) [2-[2,4,6-trimethylphenylsulfonylamino]-3-[5-(4-aminosulfonylamino)butyl)isoxazolin-3-ylcarbonyl]amino-propionic acid]",–,> 100,–
"Cc1cc(C)c(S(=O)(=O)N[C@@H](CNC(=O)C2=NOC(CCCC(=O)Nc3ncc[nH]3)C2)C(=O)O)c(C)c1 (stereo partly specified) [3-({5-[3-(1H-Imidazol-2-ylcarbamoyl)-propyl]-4,5-dihydro-isoxazole-3-carbonyl}-amino)-2-(2,4,6-trimethyl-benzenesulfonylamino)-propionic acid]",–,> 100,–
"Cc1cc(C)c(S(=O)(=O)N[C@@H](CNC(=O)C2=NOC(CCCc3cnc(N)[nH]3)C2)C(=O)O)c(C)c1 (stereo partly specified) [3-({5-[3-(2-Amino-1H-imidazol-4-yl)-propyl]-4,5-dihydro-isoxazole-3-carbonyl}-amino)-2-(2,4,6-trimethyl-benzenesulfonylamino)-propionic acid]",0.28,0.18,–
"Cc1cc(C)c(S(=O)(=O)N[C@@H](CNC(=O)C2=NOC(CCCc3cccc(N)n3)C2)C(=O)O)c(C)c1 (stereo partly specified) [3-({5-[3-(6-Amino-pyridin-2-yl)-propyl]-4,5-dihydro-isoxazole-3-carbonyl}-amino)-2-(2,4,6-trimethyl-benzenesulfonylamino)-propionic acid]",78,–,–
"Cc1cc(C)c(S(=O)(=O)N[C@@H](CNC(=O)C2=NOC(CCCCNc3ncc[nH]3)C2)C(=O)O)c(C)c1 (stereo partly specified) [3-({5-[4-(1H-Imidazol-2-ylamino)-butyl]-4,5-dihydro-isoxazole-3-carbonyl}-amino)-2-(2,4,6-trimethyl-benzenesulfonylamino)-propionic acid]",0.85,–,–
"O=C(NC[C@H](NS(=O)(=O)c1cccc2ccccc12)C(=O)O)C1=NOC(CCCCNc2ncc[nH]2)C1 (stereo partly specified) [3-({5-[4-(1H-Imidazol-2-ylamino)-butyl]-4,5-dihydro-isoxazole-3-carbonyl}-amino)-2-(naphthalene-1-sulfonylamino)-propionic acid]",7.8,0.57,–
"Cc1cc(C)c(S(=O)(=O)N[C@@H](CNC(=O)C2=NOC(CCCCNC3=NCCN3)C2)C(=O)O)c(C)c1 (stereo partly specified) [3-({5-[4-(4,5-Dihydro-1H-imidazol-2-ylamino)-butyl]-4,5-dihydro-isoxazole-3-carbonyl}-amino)-2-(2,4,6-trimethyl-benzenesulfonylamino)-propionic acid]",0.69,0.6,–
"Cc1cc(C)c(S(=O)(=O)N[C@@H](CNC(=O)C2=NOC(CCCCNc3nccc4ccccc34)C2)C(=O)O)c(C)c1 (stereo partly specified) [3-({5-[4-(Isoquinolin-1-ylamino)-butyl]-4,5-dihydro-isoxazole-3-carbonyl}-amino)-2-(2,4,6-trimethyl-benzenesulfonylamino)-propionic acid]",78,6.5,–
"Cc1cc(C)c(S(=O)(=O)N[C@@H](CNC(=O)C2=NOC(CCCCNc3cc4ccccc4cn3)C2)C(=O)O)c(C)c1 (stereo partly specified) [3-({5-[4-(Isoquinolin-3-ylamino)-butyl]-4,5-dihydro-isoxazole-3-carbonyl}-amino)-2-(2,4,6-trimethyl-benzenesulfonylamino)-propionic acid]",11,7.7,–
"Cc1cc(C)c(S(=O)(=O)N[C@@H](CNC(=O)C2=NOC(CCCCNc3ccccn3)C2)C(=O)O)c(C)c1 (stereo partly specified) [3-({5-[4-(Pyridin-2-ylamino)-butyl]-4,5-dihydro-isoxazole-3-carbonyl}-amino)-2-(2,4,6-trimethyl-benzenesulfonylamino)-propionic acid]",16,6.5,–
"Cc1cc(C)c(S(=O)(=O)N[C@@H](CNC(=O)C2=NOC(CCNC(=O)Nc3ncc[nH]3)C2)C(=O)O)c(C)c1 (stereo partly specified) [3-[(5-{2-[3-(1H-Imidazol-2-yl)-ureido]-ethyl}-4,5-dihydro-isoxazole-3-carbonyl)-amino]-2-(2,4,6-trimethyl-benzenesulfonylamino)-propionic acid]",120,32,–
"Cc1cc(C)c(S(=O)(=O)N[C@@H](CNC(=O)C2=NOC(CCCCNC(=N)N)C2)C(=O)O)c(C)c1 (stereo partly drawn) [3-{5-[4-amino(imino)methylaminobutyl]-4,5-dihydro-3-isoxazolylcarboxamido}-2-mesitylsulfonamido-(2S)-propanoic acid]",0.16,–,–
